In the array DNA melting data of Ke et al. (doi:10.1101/2024.01.08.574731):

Columns and labels:
[1] = folding enthalpy; higher = less favourable; fluorescence melt of hairpins on a sequencing array, two-state fit; conditions: sodium 0.088 M
In short: (§1)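 Melting temperature and folding enthalpy were derived from bootstrapped two-state fits. The fitted temperatures were raised by 9.35 °C to agree with UV melts, and four replicates were combined by inverse variance. The underlying data were Cy3 fluorescence images of library hairpins, with annealed Cy3 and quencher oligos, on a sequenced MiSeq flow cell in 50 mM Na-HEPES pH 8.0, 25 mM NaCl, taken in 2.5 °C steps up to 60 °C, normalised to pre-quench Cy3 and to control constructs.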

[2] = melting temperature; fluorescence melt of hairpins on a sequencing array, two-state fit, raised by 9.35 °C to match UV melts; conditions: sodium 0.088 M
In short: as §1

| Sequence | folding enthalpy [1] | Tm [2] |
| --- | --- | --- |
| GCGGCGCGAAAGCCTCGC (((..((....))..))) | -18.6 kcal/mol | 55.8 °C |
| GCGGCGGCGAAAGCCCGC (((..(((....)))))) | -12.3 kcal/mol | 65.6 °C |
| GCGGCGGGAAACCGCCAC (.(((((....))))).) | -10.5 kcal/mol | 52.6 °C |
| GCGGCGTCCCGC ((((....)))) | -14.5 kcal/mol | 56.7 °C |
| GCGGCTACCGC ((((...)))) | -21 kcal/mol | 57.7 °C |
| GCGGCTCACCGC ((((....)))) | -26.9 kcal/mol | 63 °C |
| GCGGCTCCCGC ((((...)))) | -23.7 kcal/mol | 56.9 °C |
| GCGGCTGCCGC ((((...)))) | -31.2 kcal/mol | 57.1 °C |
| GCGGCTGGAAACAACCGC ((((.((....)).)))) | -45 kcal/mol | 54 °C |
| GCGGCTTCCGC ((((...)))) | -25.9 kcal/mol | 57.8 °C |
| GCGGGAGGAAACCCCCAC (.(((.(....).))).) | -10.6 kcal/mol | 27.7 °C |
| GCGGGAGTCCGC ((((....)))) | -23.6 kcal/mol | 55.7 °C |
| GCGGGATCGAAAGATCGC (((..(((....)))))) | -13.8 kcal/mol | 51 °C |
| GCGGGATGCCGC ((((....)))) | -22.6 kcal/mol | 55.8 °C |
| GCGGGATTCCGC ((((....)))) | -20.5 kcal/mol | 59.1 °C |
| GCGGGCCCCCGC ((((....)))) | -23.5 kcal/mol | 64.4 °C |
| GCGGGCCTCCGC ((((....)))) | -22.5 kcal/mol | 64 °C |
| GCGGGCGAAAGCCGACGC ((((((....)))..))) | -19.9 kcal/mol | 61.9 °C |
| GCGGGGACGAAAGTCCGC (((..(((....)))))) | -13.2 kcal/mol | 58.5 °C |
| GCGGGGAGCCGC ((((....)))) | -14.4 kcal/mol | 62.7 °C |
| GCGGGGCCCGC ((((...)))) | -34.8 kcal/mol | 63.3 °C |
| GCGGGGCCGAAAGGCCGC (((..(((....)))))) | -10.2 kcal/mol | 59.6 °C |
| GCGGGGCGAAAGCACGGC ((.(.((....)).).)) | -15.7 kcal/mol | 65.2 °C |
| GCGGGGCGAAAGCACTGC ((.(.((....)).).)) | -24.7 kcal/mol | 65.5 °C |
| GCGGGGCGAAAGCGTCGC (((..((....))..))) | -36 kcal/mol | 67.8 °C |

| Sequence | folding enthalpy [1] | Tm [2] |
| --- | --- | --- |
| GCGGGGGCCGC ((((...)))) | -9.27 kcal/mol | 62.1 °C |
| GCGGGGGTCCGC ((((....)))) | -22.6 kcal/mol | 61.7 °C |
| GCGGGTCCGAAAGGACGC (((..(((....)))))) | -11.3 kcal/mol | 52.5 °C |
| GCGGGTGGAAACACCTGC ((.((((....)))).)) | -37.5 kcal/mol | 59.1 °C |
| GCGGGTGGAAACACTCGC (((.(((....))).))) | -40.8 kcal/mol | 60.7 °C |
| GCGGGTGGAAACGTCCGC ((((..(....)..)))) | -32 kcal/mol | 53 °C |
| GCGGGTGGCCGC ((((....)))) | -15.8 kcal/mol | 62.1 °C |
| GCGGGTTCCGC ((((...)))) | -25.4 kcal/mol | 57.2 °C |
| GCGGTAACCCGC ((((....)))) | -27.8 kcal/mol | 54.2 °C |
| GCGGTAATCCGC ((((....)))) | -24.7 kcal/mol | 56.2 °C |
| GCGGTACACCGC ((((....)))) | -40.4 kcal/mol | 59.1 °C |
| GCGGTACCCCGC ((((....)))) | -21.6 kcal/mol | 54.5 °C |
| GCGGTACCGAAAGGTCGC (((..(((....)))))) | -26.3 kcal/mol | 55.4 °C |
| GCGGTACTCCGC ((((....)))) | -23.3 kcal/mol | 64.1 °C |
| GCGGTAGAAATACCGC ((((((....)))))) | -36 kcal/mol | 66.9 °C |
| GCGGTAGCCGC ((((...)))) | -11.8 kcal/mol | 61.2 °C |
| GCGGTAGCGAAAGCTCGC (((..(((....)))))) | -15.5 kcal/mol | 52.8 °C |
| GCGGTAGGAAACCACCGC (((((.(....).))))) | -36.8 kcal/mol | 57.3 °C |
| GCGGTAGGAAACTGCCGC ((((.((....)).)))) | -29.6 kcal/mol | 61.6 °C |
| GCGGTAGGAAACTGCTGC ((.(.((....)).).)) | -27.5 kcal/mol | 45.5 °C |
| GCGGTATCCGC ((((...)))) | -24 kcal/mol | 54.9 °C |
| GCGGTATGCCGC ((((....)))) | -33.6 kcal/mol | 63 °C |
| GCGGTCAACCGC ((((....)))) | -28.6 kcal/mol | 56 °C |
| GCGGTCACGAAAGTGCGC (((..(((....)))))) | -29.4 kcal/mol | 52.1 °C |
